In ChEMBL document CHEMBL4177755, “Combating Drug-Resistant Fungi with Novel Imperfectly Amphipathic Palindromic Peptides” (J Med Chem, 2018):

How the values were obtained:
[1] = Cytotoxicity against mouse RAW264.7 cells assessed as cell viability at 2 to 64 uM after 24 hrs by MTT assay relative to control; type: cell-based; conditions: read-out: Activity
In short: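 MTT viability assay. RAW264.7 or HEK293T cells at (1.0−2.0) × 10^5 per well were exposed to a peptide concentration series for 24 h at 37 °C in 5% CO2. MTT was then added at 0.5 mg/mL final for 4 h; formazan was dissolved in DMSO and read at 570 nm. Results average three independent trials.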

Candida albicans [2] = experiment: Antifungal activity against Candida albicans SP3931 after 48 hrs by broth microdilution method; type: functional; conditions: SP3931, 48 h
In short: (§1)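 Modified CLSI M27-A2 broth microdilution. Yeast at (0.5−1) × 10^3 CFU/mL in MOPS-buffered RPMI 1640 was mixed 1:1 with peptide serially diluted in 0.2% BSA and incubated 48 h at 28 °C. Absorbance was read at 492 nm; MIC is the lowest concentration inhibiting 95% of growth. Triplicate, three biological replicates.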

Candida albicans [3] = experiment: Fungicidal activity against fluconazole-resistant Candida albicans 17546 after 96 hrs; type: functional; conditions: Candida albicans, 17546, 96 h; read-out: MFC99.9
In short: (§2)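 After the 48 h, 28 °C broth microdilution in MOPS-buffered RPMI 1640 (inoculum (0.5−1) × 10^3 CFU/mL), 50 μL from each well was plated on YM agar for a further 48 h at 28 °C. MFC is the lowest concentration killing at least 99.9% of cells. Triplicate, three biological replicates.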

Escherichia coli [4] = experiment: Antibacterial activity against Escherichia coli ATCC 25922 after 18 hrs in presence of CaCl2 by broth dilution method; type: functional; conditions: ATCC 25922, 18 h
Candida albicans [5] = experiment: Antifungal activity against fluconazole-resistant Candida albicans 17546 after 48 hrs by broth microdilution method; type: functional; conditions: Candida albicans, 17546, 48 h; in short: as §1
Candida albicans [6] = experiment: Antifungal activity against Candida albicans 14936 after 48 hrs by broth microdilution method; type: functional; conditions: Candida albicans, 14936, 48 h; in short: as §1
Candida albicans [7] = experiment: Antifungal activity against Candida albicans cgmcc 2.2086 in presence of KCl by broth dilution method; type: functional
[8] = test system: Staphylococcus epidermidis; experiment: Antibacterial activity against Staphylococcus epidermidis ATCC 12228 after 24 hrs; type: functional; conditions: ATCC 12228, 24 h
In short: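 Broth microdilution. Mid-log bacteria in MHB at a final (0.5−1) × 10^5 CFU/mL were mixed with equal volumes of peptide serially diluted in 0.2% BSA. Plates were incubated 24 h at 37 °C and read at A492. MIC is the lowest concentration inhibiting 95% of growth. Each test was repeated at least 3 times.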

Escherichia coli [9] = experiment: Antibacterial activity against Escherichia coli ATCC 25922 after 18 hrs in presence of ZnCl2 by broth dilution method; type: functional; conditions: ATCC 25922, 18 h
Candida albicans [10] = experiment: Antifungal activity against Candida albicans cgmcc 2.2086 after 48 hrs by broth microdilution method; type: functional; conditions: cgmcc 2.2086, 48 h; in short: as §1
Candida albicans [11] = experiment: Antifungal activity against Candida albicans cgmcc 2.2086 in presence of NaCl by broth dilution method; type: functional
Candida albicans [12] = experiment: Fungicidal activity against Candida albicans SP3876 after 96 hrs; type: functional; conditions: SP3876, 96 h, read-out: MFC99.9; in short: as §2
Escherichia coli [13] = experiment: Antibacterial activity against Escherichia coli ATCC 25922 after 18 hrs in presence of MgCl2 by broth dilution method; type: functional; conditions: ATCC 25922, 18 h
Candida albicans [14] = experiment: Fungicidal activity against fluconazole-resistant Candida albicans 56214 after 96 hrs; type: functional; conditions: Candida albicans, 56214, 96 h; read-out: MFC99.9; in short: as §2
Candida albicans [15] = experiment: Antifungal activity against fluconazole-resistant Candida albicans 56214 after 48 hrs by broth microdilution method; type: functional; conditions: Candida albicans, 56214, 48 h; in short: as §1
Staphylococcus aureus [16] = experiment: Antibacterial activity against Staphylococcus aureus ATCC 29213 after 24 hrs; type: functional; conditions: ATCC 29213, 24 h
In short: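 Modified NCCLS broth microdilution. Mid-log bacteria at (0.5−1) × 10^5 CFU/mL in MHB were mixed 1:1 with peptide serially diluted in 0.2% BSA and incubated 24 h at 37 °C. Absorbance was read at 492 nm; MIC is the lowest concentration inhibiting 95% of growth. At least 3 repeats.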

Escherichia coli [17] = experiment: Antibacterial activity against Escherichia coli ATCC 25922 after 18 hrs in presence of FeCl3 by broth dilution method; type: functional; conditions: ATCC 25922, 18 h
Candida albicans [18] = experiment: Fungicidal activity against Candida albicans SP3902 after 96 hrs; type: functional; conditions: SP3902, 96 h, read-out: MFC99.9; in short: as §2
Escherichia coli [19] = experiment: Bactericidal activity against Escherichia coli 1005; type: functional; conditions: read-out: MBC99.9
In short: (§3)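 Wells from the 24 h, 37 °C MHB microdilution plates (bacteria at a final (0.5−1) × 10^5 CFU/mL; peptide diluted in 0.2% BSA) were plated on agar and incubated overnight. MBC is the lowest concentration killing >99.9% of cells. Each test was reproduced at least 3 times.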

Candida albicans [20] = experiment: Fungicidal activity against Candida albicans 58288 after 96 hrs; type: functional; conditions: Candida albicans, 58288, 96 h; read-out: MFC99.9; in short: as §2
Candida albicans [21] = experiment: Fungicidal activity against Candida albicans SP3931 after 96 hrs; type: functional; conditions: SP3931, 96 h, read-out: MFC99.9; in short: as §2
Candida albicans [22] = experiment: Antifungal activity against Candida albicans SP3876 after 48 hrs by broth microdilution method; type: functional; conditions: SP3876, 48 h; in short: as §1
Candida parapsilosis [23] = experiment: Fungicidal activity against Candida parapsilosis cgmcc 2.3989 after 96 hrs; type: functional; conditions: Lodderomyces parapsilosis, cgmcc 2.3989, 96 h; read-out: MFC99.9
In short: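 Wells from the 48 h, 28 °C RPMI 1640/MOPS microdilution plates were plated on YM agar and incubated a further 48 h at 28 °C. MFC is the lowest concentration killing at least 99.9% of cells. Run in triplicate with three biological replicates.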

Erythrocyte = experiment: Hemolytic activity in human RBC after 1 hr; type: ADME, cell-based
In short: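 Fresh human erythrocytes, diluted 10-fold in PBS pH 7.4, were mixed with equal volumes of peptide and held 1 h at 37 °C. After centrifugation at 1000g, supernatant hemoglobin was read at 576 nm. PBS set 0% and 0.1% Triton X-100 set 100% lysis. MHC is the concentration causing 10% hemolysis. At least three experiments were run, each in technical triplicate.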

Candida tropicalis = experiment: Antifungal activity against Candida tropicalis cgmcc 2.1975 after 48 hrs by broth microdilution method; type: functional; conditions: cgmcc 2.1975, 48 h
In short: (§4)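 Modified CLSI M27-A2 broth microdilution. Yeast were suspended in MOPS-buffered RPMI 1640 at a final (0.5−1) × 10^3 CFU/mL and mixed 1:1 with peptide serially diluted in 0.2% BSA. Plates were incubated 48 h at 28 °C and read at A492. MIC is the lowest concentration giving 95% inhibition. Run in triplicate with three biological replicates.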

Candida parapsilosis [24] = experiment: Antifungal activity against Candida parapsilosis cgmcc 2.3989 after 48 hrs by broth microdilution method; type: functional; conditions: Lodderomyces parapsilosis, cgmcc 2.3989, 48 h; in short: as §4
Escherichia coli [25] = experiment: Bactericidal activity against Escherichia coli ATCC 25922; type: functional; conditions: read-out: MBC99.9; in short: as §3
Staphylococcus aureus [26] = experiment: Bactericidal activity against Staphylococcus aureus ATCC 25923; type: functional; conditions: read-out: MBC99.9; in short: as §3
Escherichia coli [27] = experiment: Antibacterial activity against Escherichia coli ATCC 25922 after 18 hrs in presence of KCl by broth dilution method; type: functional; conditions: ATCC 25922, 18 h
[28] = test system: Staphylococcus epidermidis; experiment: Bactericidal activity against Staphylococcus epidermidis ATCC 12228; type: functional; conditions: read-out: MBC99.9; in short: as §3

Substance	viability at 24 h, up to 64 µM [1] [%]	MIC95 (Candida albicans [2]) [µM]	MFC (Candida albicans [3]) [µM]	MIC (Escherichia coli [4]) [µM]	MIC95 (Candida albicans [5]) [µM]	MIC95 (Candida albicans [6]) [µM]	MIC (Candida albicans [7]) [µM]	MIC95 [8] [µM]	MIC (Escherichia coli [9]) [µM]	MIC95 (Candida albicans [10]) [µM]	MIC (Candida albicans [11]) [µM]	MFC (Candida albicans [12]) [µM]	MIC (Escherichia coli [13]) [µM]	MFC (Candida albicans [14]) [µM]	MIC95 (Candida albicans [15]) [µM]	MIC95 (Staphylococcus aureus [16]) [µM]	MIC (Escherichia coli [17]) [µM]	MFC (Candida albicans [18]) [µM]	MBC (Escherichia coli [19]) [µM]	MFC (Candida albicans [20]) [µM]	other results
H-RRIRIIIRIRR-NH2	> 85	2	2	8	2	2	2	4	4	2	4	1	2	2	1	4	4	2	4	2	MFC (Candida albicans [21]): 4 µM; MIC95 (Candida albicans [22]): 1 µM; MFC (Candida parapsilosis [23]): 8 µM; HC10 (Erythrocyte): > 128 µM; MIC95 (Candida tropicalis): 1 µM; MIC95 (Candida parapsilosis [24]): 4 µM; MBC (Escherichia coli [25]): 4 µM; MBC (Staphylococcus aureus [26]): 8 µM; MIC (Escherichia coli [27]): 4 µM; MBC [28]: 4 µM
H-RWRWWWRWR-NH2	70 to 80	8	2	4	1	8	16	4	2	8	16	4	2	8	4	4	4	16	4	8	MFC (Candida albicans [21]): 16 µM; MIC95 (Candida albicans [22]): 4 µM; MFC (Candida parapsilosis [23]): 32 µM; HC10 (Erythrocyte): > 128 µM; MIC95 (Candida tropicalis): 2 µM; MIC95 (Candida parapsilosis [24]): 16 µM; MBC (Escherichia coli [25]): 4 µM; MBC (Staphylococcus aureus [26]): 8 µM; MIC (Escherichia coli [27]): 4 µM; MBC [28]: 8 µM
H-FFRRFRRFF-NH2	70 to 80	16	8	32	4	16	16	4	8	16	16	32	8	32	16	8	8	32	16	32	MFC (Candida albicans [21]): 32 µM; MIC95 (Candida albicans [22]): 16 µM; MFC (Candida parapsilosis [23]): > 64 µM; HC10 (Erythrocyte): > 128 µM; MIC95 (Candida tropicalis): 4 µM; MIC95 (Candida parapsilosis [24]): > 64 µM; MBC (Escherichia coli [25]): 8 µM; MBC (Staphylococcus aureus [26]): 8 µM; MIC (Escherichia coli [27]): 8 µM; MBC [28]: 8 µM
H-RLLRRLRRLLR-NH2	70 to 80	8	16	8	8	8	16	4	8	8	16	8	2	16	8	4	16	8	4	16	MFC (Candida albicans [21]): 8 µM; MIC95 (Candida albicans [22]): 4 µM; MFC (Candida parapsilosis [23]): 16 µM; HC10 (Erythrocyte): > 128 µM; MIC95 (Candida tropicalis): 2 µM; MIC95 (Candida parapsilosis [24]): 8 µM; MBC (Escherichia coli [25]): 16 µM; MBC (Staphylococcus aureus [26]): 16 µM; MIC (Escherichia coli [27]): 4 µM; MBC [28]: 4 µM
H-RRLRLLLRLRR-NH2	70 to 80	8	16	4	8	8	32	4	4	8	64	4	2	8	4	16	8	4	4	8	MFC (Candida albicans [21]): 16 µM; MIC95 (Candida albicans [22]): 4 µM; MFC (Candida parapsilosis [23]): 64 µM; HC10 (Erythrocyte): > 128 µM; MIC95 (Candida tropicalis): 2 µM; MIC95 (Candida parapsilosis [24]): 64 µM; MBC (Escherichia coli [25]): 4 µM; MBC (Staphylococcus aureus [26]): 8 µM; MIC (Escherichia coli [27]): 4 µM; MBC [28]: 4 µM
H-LLRRLRRLL-NH2	70 to 80	32	> 64	64	64	32	64	16	16	32	64	4	16	32	32	64	16	> 64	16	32	MFC (Candida albicans [21]): 32 µM; MIC95 (Candida albicans [22]): 32 µM; MFC (Candida parapsilosis [23]): > 64 µM; HC10 (Erythrocyte): > 128 µM; MIC95 (Candida tropicalis): 4 µM; MIC95 (Candida parapsilosis [24]): > 64 µM; MBC (Escherichia coli [25]): 32 µM; MBC (Staphylococcus aureus [26]): 32 µM; MIC (Escherichia coli [27]): 16 µM; MBC [28]: 16 µM
H-RRWRWWWRWRR-NH2	70 to 80	4	4	8	4	8	8	4	4	4	8	4	2	8	4	2	4	4	4	8	MFC (Candida albicans [21]): 8 µM; MIC95 (Candida albicans [22]): 2 µM; MFC (Candida parapsilosis [23]): 16 µM; HC10 (Erythrocyte): > 128 µM; MIC95 (Candida tropicalis): 2 µM; MIC95 (Candida parapsilosis [24]): 8 µM; MBC (Escherichia coli [25]): 4 µM; MBC (Staphylococcus aureus [26]): 8 µM; MIC (Escherichia coli [27]): 4 µM; MBC [28]: 8 µM
